The target in one series is T1, Renin (Homo sapiens, UniProt P00797).
T1 sequence (P00797 whole entry): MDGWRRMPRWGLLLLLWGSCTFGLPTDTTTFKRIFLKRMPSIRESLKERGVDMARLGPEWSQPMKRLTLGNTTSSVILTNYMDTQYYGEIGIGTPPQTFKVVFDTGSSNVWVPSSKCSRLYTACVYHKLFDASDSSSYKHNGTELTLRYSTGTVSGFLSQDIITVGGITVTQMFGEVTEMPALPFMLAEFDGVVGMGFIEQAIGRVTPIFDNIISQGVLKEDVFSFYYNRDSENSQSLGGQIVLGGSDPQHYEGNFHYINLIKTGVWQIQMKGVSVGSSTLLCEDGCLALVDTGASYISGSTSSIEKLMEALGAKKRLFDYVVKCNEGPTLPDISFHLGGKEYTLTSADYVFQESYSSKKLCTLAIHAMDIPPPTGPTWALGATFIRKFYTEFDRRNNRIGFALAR
The series is described as follows: Inhibition of renin in human plasma using RE(EDANS)IHPFHLVIHTK(Dabcyl)R as substrate incubated for 1 hr prior to substrate addition measured after 2 hrs by FRET-based enzymatic assay. A digest of the protocol:
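Renin activity measured in the presence of human plasma by FRET cleavage of the quenched peptide substrate. IC50 is the half-maximal inhibition.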

The nature of series [1]: Half life in jugular vein cannulated Sprague-Dawley rat at 2 mg/kg, iv by HPLC-MS analysis. The class given is ADME, organism-based. More on the design: dose 2 mg/kg, route intravenous. The conditions noted are these: in vivo. In short, it runs like this:
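Cannulated, fed Sprague–Dawley rats were given 2 mg/kg intravenously and 6 mg/kg orally. Oral bioavailability came from the two routes. t1/2, plasma clearance and Vdss were estimated. Oral Cmax and AUC were taken over 0–24 h.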

Here are results for one compound from ChEMBL document CHEMBL2321868, “The discovery of novel potent trans-3,4-disubstituted pyrrolidine inhibitors of the human aspartic protease renin from in silico three-dimensional (3D) pharmacophore searches” (J Med Chem, 2013).

Structures are written as SMILES.

In turn, `COCCCOc1cc(C(=O)N(C[C@@H]2CNC[C@H]2Cc2ccccc2)C(C)C)ccc1OC.Cl` displayed an IC50 against Renin of 300 nM. Also, the half-life in series [1] was 120 min.

What is called IC50 is the concentration at which inhibition is half-maximal. Low readings indicate inhibition by little substance, high ones a need for much substance. One may read the half-life as how long it takes for the measured level to halve.
